# According to PubChem BioAssay:
# Calls of active or inactive are those of the source.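 How the source made its calls, unless noted: active means GFP response above 150% of the DMSO level; inconclusive means fewer than 70 events counted for a yeast strain; inactive means the rest.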
# Assays:
# [1] = RPL19A-GFP modulators, yeast TOR pathway, confirmation, cell-based, S. cerevisiae, flow cytometry, cherry picks, mother/daughter gates (AID 2270;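 active means GFP response below 50% of the DMSO control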); conditions: S. cerevisiae RPL19A-GFP strain, 3 h, at 10 µM, stronger effect = lower value, 100 = same GFP as DMSO wells
# [2] = LAP4-GFP expression modulators in yeast, confirmation, cell-based, cherry picks, flow cytometry, mother/daughter gates (AID 2271;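 active means GFP response above 150% of the DMSO control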;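 further: ratio of sample to DMSO plate mean so 100% equals DMSO level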); conditions: S. cerevisiae LAP4-GFP strain, 3 h, at 10 µM, stronger effect = higher value, 100 means same as DMSO control
# In short: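 Test system: GFP-fusion yeast strain / Amount: 0.2 OD600 cells / Buffer or medium: SC medium / Dosing: 10 µM single dose / Incubation: compound exposure 3 h at 30 °C, end-over-end rotation / Detection: HT flow cytometry, GFP fluorescence channel / Evaluation: median GFP fluorescence as percent of plate-mean DMSO wells / Control set: DMSO-only negative wells, rapamycin 400 ng/mL positive wells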
# [3] = modulators of MEP2-GFP levels in yeast, confirmation, S. cerevisiae, flow cytometry GFP, cherry picks (AID 2272;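 active means GFP response above 150% of the DMSO control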;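 further: ratio of well signal to plate DMSO mean so 100% equals DMSO level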); conditions: S. cerevisiae MEP2-GFP strain, 3 h, at 10 µM, stronger effect = higher value
# [4] = AGP1-GFP expression modulators, hit retest, confirmation, cell-based, flow cytometry, S. cerevisiae, cherry picks (AID 2273);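 further: median GFP channel fluorescence over the whole cell population gate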; conditions: S. cerevisiae AGP1-GFP strain, 3 h, at 10 µM
# [5] = modulators of CIT2-GFP expression in yeast, confirmation, S. cerevisiae, GFP fusion, cherry picks, mother/daughter gates (AID 2274); conditions: S. cerevisiae CIT2-GFP strain, flow cytometry, 3 h, at 10 µM, stronger effect = higher value
# [6] = measured here: daughter cell gate
# [7] = measured here: mother cell gate
# [8] = measured here: daughter cell gate response
# [9] = measured here: mother cell gate response
Compound,GFP response vs DMSO [1],"GFP response vs DMSO [1, 6]","GFP response vs DMSO [1, 7]",GFP response relative to DMSO [2],"GFP response relative to DMSO [2, 8]","GFP response relative to DMSO [2, 9]",GFP response vs DMSO [3],"GFP response, % of DMSO [4]","GFP response, % of DMSO [5]","GFP response, % of DMSO [5, 6]","GFP response, % of DMSO [5, 7]"
Cc1ccc(C(=O)N/C(=C/c2ccco2)C(=O)N2CCOCC2)cc1,103% (inactive),100%,104%,105% (inactive),106%,104%,101% (inactive),102% (inactive),95.9% (inactive),97.4%,95.6%
CCOC(=O)Cc1csc(NC(=O)COc2ccc(N(C)S(=O)(=O)c3cccs3)cc2)n1,95% (inactive),94.9%,92%,102% (inactive),101%,98.3%,105% (inactive),96.6% (inactive),95.5% (inactive),97.2%,95%
Cc1ccccc1CN1CCSc2sccc2C1=O,95.9% (inactive),94.2%,97.3%,106% (inactive),105%,113%,95.7% (inactive),97.2% (inactive),97.8% (inactive),94.8%,98.7%
O=C(c1ccccc1F)N1CCN(c2ccccc2F)CC1,101% (inactive),99.8%,102%,98.7% (inactive),100%,99.3%,100% (inactive),95% (inactive),104% (inactive),105%,105%
CCc1nnc(N2C(=O)c3cccc4cccc(c34)C2=O)s1,94.5% (inactive),95%,93.3%,94.1% (inactive),92.9%,94.4%,108% (inactive),98.8% (inactive),100% (inactive),101%,99.3%
NC(=O)c1ccccc1OCC(=O)c1ccc(Cl)cc1,100% (inactive),101%,99%,96.5% (inactive),96%,97.4%,99.3% (inactive),102% (inactive),100% (inactive),97.6%,100%
CC(C)n1c(=S)[nH]c2c1c(=O)[nH]c(=O)n2C,98.8% (inactive),97.3%,99.8%,99.8% (inactive),102%,101%,100% (inactive),104% (inactive),100% (inactive),99.7%,102%
Cc1ccc(/C=C/C(=O)c2ccc([N+](=O)[O-])o2)cc1,101% (inactive),107%,91.8%,89.4% (inactive),89.8%,85.2%,114% (inactive),107% (inactive),106% (inactive),114%,89.3%
C(=N\Nc1nc(-c2cccnc2)nc2ccccc12)/c1ccccc1,101% (inactive),101%,102%,99.2% (inactive),99.2%,98.3%,102% (inactive),95.6% (inactive),104% (inactive),105%,103%
Cc1ccc(C(=O)/C=C/C(=O)c2ccc(C)cc2)cc1,103% (inactive),104%,97.7%,195% (active),190%,201%,101% (inactive),111% (inactive),95.9% (inactive),100%,84.8%
COc1ccc(NC(=O)c2ccccc2NC(=O)c2ccccc2)cc1,98.4% (inactive),98.4%,99.2%,91.5% (inactive),94.4%,89.7%,96.2% (inactive),102% (inactive),103% (inactive),101%,102%
Cc1ccc(CN2CCSc3sccc3C2=O)cc1,84.4% (inactive),83.1%,85.5%,142% (inactive),130%,145%,96.8% (inactive),97.1% (inactive),75.5% (inactive),72.1%,76%
NC(=O)CSCc1c(Cl)cccc1Cl,101% (inactive),100%,101%,105% (inactive),103%,108%,109% (inactive),97.2% (inactive),93.9% (inactive),94.8%,92.3%
CC(=O)c1ccc(N2CCN(S(=O)(=O)c3ccc4c(c3)CC(C)N4C(C)=O)CC2)cc1 (configuration not stated),95.8% (inactive),93.9%,91.9%,98.9% (inactive),97.5%,98.4%,103% (inactive),98.8% (inactive),104% (inactive),99.3%,103%
CCCc1nn(-c2ccccc2)c2c1C(c1cccs1)C(C#N)=C(N)O2 (configuration not stated),101% (inactive),100%,102%,90.2% (inactive),92.5%,95.2%,95.7% (inactive),95.9% (inactive),102% (inactive),98.1%,102%
Cc1ccn2c(NC3CCCCC3)c(C)nc2c1,99.4% (inactive),100%,99.6%,95.7% (inactive),95.9%,96.2%,99% (inactive),99% (inactive),98.8% (inactive),101%,96.8%
C=CCn1c(=O)c(C(=O)Nc2ccccc2O)c(O)c2ccccc21,99.8% (inactive),98.9%,101%,108% (inactive),106%,106%,105% (inactive),98.7% (inactive),104% (inactive),105%,102%
